Efflux pump inh: inhibitors of Candida antifungal efflux pumps expressed in yeast. S. cerevisiae Candida pump triplex, Nile Red efflux. inhibition, % at 10 µM. 0.44% of 330,000 active;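 active means plate passing quality check with inhibition over a set limit, or well fluorescence over plate mean plus 4 SD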;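 further: Nile Red retained in pooled yeast measured as flow cytometry median fluorescence; 0% = buffer negative control and 100% = Enniatin B positive control; higher means more Nile Red kept so more efflux inhibition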
TAG inh: triacylglycerol accumulation inhibition | inhibition, % at 12.5 µM | H9c2 cells, Nile Red lipid (TAG) fluorescence; cells loaded with 200 µM oleic acid | 0.66% of 230,000 active;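 active means pattern-corrected inhibition of lipid staining of at least 50% with the nuclear-stain viability signal not falling by more than 50%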;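 further: 0% = DMSO wells and 100% = triacsin C control wells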
AHR activator: activators of human aryl hydrocarbon receptor; P35869; AHR-responsive luciferase reporter cells, luminescence; activation, % at 5 µM; 2.5% of 320,000 active; AID 2796; in the data active means activation above about 47%;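 further: 0% = vehicle wells and 100% = reference agonist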
SMARCA2 activ: SMARCA2 function activation, primary screen; 1% of 370,000 active; activation, % at 9.1 µM; AID 652017; MG213 cells, MMTV-luciferase reporter, dexamethasone, overnight; in the data active means activation above about 7.8%;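 further: 0% = vehicle wells and 100% = reference activator wells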
Tb MetRS inh: blocks T. brucei methionyl-tRNA synthetase activity | 0.4% of 360,000 active | purified T. brucei MetRS, ATP depletion, Kinase-Glo luminescence | inhibition, % at 11.9 µM;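 active means inhibition above a per-plate cutoff of the control wells' mean inhibition plus 3 SD, cut at about 5.5% in these data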;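 further: 0% = DMSO wells median and 100% = median of wells with control inhibitor compound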
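System: purified T. brucei MetRS enzyme / Detection: Kinase-Glo luciferase luminescence reporting remaining unconsumed ATP / Medium: HEPES buffer with MgCl2, KCl, DTT, spermine, BSA, pyrophosphatase / Replication: singlicate, one well per compound / Evaluation: percent inhibition relative to median high and low control wells / Schedule: 2 h aminoacylation at 25 °C after 15 min preincubation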
AHR act cf: human AHR activation, confirmation; shares compounds with AHR activator; human cells, AHR-responsive luciferase reporter, luminescence; activation, % at 9 µM; 87% of 2,300 active; AID 2845; in the data active means activation above about 49%;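 further: HepG2 hepatoma cells carrying a DRE-driven firefly luciferase reporter; 0% = vehicle wells and 100% = reference agonist wells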
PXR act counter: PXR activation, counter-screen for AHR activators | shares compounds with AHR activator | cell-based PXR reporter, luciferase luminescence | activation, % at 11.6 µM | 88% of 2,300 active | AID 434939; in the data active means activation above about 11%;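 further: human hepatoma DPX-2 cells expressing full-length human PXR; 0% = DMSO and 100% = reference agonist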
Target sequence (O75469 whole entry, looked up): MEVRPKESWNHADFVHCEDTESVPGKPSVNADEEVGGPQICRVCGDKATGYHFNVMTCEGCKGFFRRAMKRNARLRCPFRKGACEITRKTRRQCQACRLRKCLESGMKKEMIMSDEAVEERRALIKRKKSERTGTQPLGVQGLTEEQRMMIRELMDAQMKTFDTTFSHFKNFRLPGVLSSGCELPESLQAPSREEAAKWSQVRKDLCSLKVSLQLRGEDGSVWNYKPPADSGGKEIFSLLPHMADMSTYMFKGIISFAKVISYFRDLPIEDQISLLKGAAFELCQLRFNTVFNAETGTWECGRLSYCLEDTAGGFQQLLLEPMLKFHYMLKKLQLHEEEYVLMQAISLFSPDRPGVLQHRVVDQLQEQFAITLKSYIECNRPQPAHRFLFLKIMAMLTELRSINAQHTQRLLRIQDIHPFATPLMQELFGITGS
* = called active by the depositor; x = not tested or not shown. In the library only some 4.1% were active in any assay of this set; here they are far more common.

SMILES | Efflux pump inh | TAG inh | AHR activator | SMARCA2 activ | Tb MetRS inh | AHR act cf | PXR act counter
Cc1occc1-c1nnc(SCC(=O)N2CCN(c3ncccn3)CC2)n1-c1ccccc1 | x | x | x | 0 | x | x | x
O=C(Nc1ccc(F)cc1)Nc1c(-c2ccc(C(F)(F)F)cc2)nc2ncccn12 | x | x | x | 0 | x | x | x
Nn1c(SCc2ccc(Br)cc2)nnc1-c1ccncc1 | 0 | -4 | 0 | -4 | 0 | x | x
O=C1c2cccc3cccc(c23)C(=O)N1CCCSc1ncn[nH]1 | 0 | -8 | 101* | 0 | 0 | 88* | 57*
O=C(NNC(=O)c1sccc1-n1cccc1)c1ccccc1 | 0 | -2 | 137* | 1 | -1 | 128* | 48*
CCC(=O)Nc1cc(-c2nc3ncccc3o2)ccc1Cl | 0 | 2 | 110* | 4 | -1 | 97* | 16*
CCCCn1c(=N)n(CC(O)COc2ccccc2)c2ccccc21 (stereo unspecified) | 0 | -2 | 13 | 0 | -1 | x | x
CCCCNc1c(-c2ccc(-c3cccc(Cl)c3)cc2)nc2ccc(Cl)cn12 | 0 | x | 79* | 4 | 0 | 33 | 14*
Fc1ccc(/C=N/NC(=S)Nc2cccnc2)cc1F | 0 | -25 | 99* | 5 | 0 | 92* | 14*
COc1ccc(CNC(=O)[C@@H](Cc2ccccc2)NC(=O)[C@H]2O[C@@H](n3ccc(=O)[nH]c3=O)[C@H](O)[C@@H]2O)cc1 | x | x | x | 2 | x | x | x
O=C(O)c1cc2cc(Cl)ccc2oc1=O | 0 | x | -1 | -2 | 0 | x | x
Fc1ccc(-[n+]2nc(Nc3ccccc3)sc2-c2cccc(Cl)c2Cl)cc1 | 0 | -2 | 113* | -1 | 0 | 11 | 92*
Cc1nc2cncc(Br)c2n1C | 0 | -4 | 81* | 0 | 0 | 46 | 24*
CC(C)C[C@H](NC(=O)C1CCCC1)C(=O)N1CCC[C@H]1C(=O)NCc1ccccc1 | x | x | x | 1 | x | x | x
O=C(Nc1ccccc1N1CCCCC1)c1cccc([N+](=O)[O-])c1 | 0 | -3 | 5 | -2 | -1 | x | x
COCC#Cc1cnc2c(c1)C(=O)N([C@@H](C)CO)C[C@H](C)[C@H](CN(C)C(=O)c1ccc3c(c1)OCO3)O2 | x | x | x | 0 | x | x | x
Nc1ccc2oc(-c3cccc(Br)c3)nc2c1 | 0 | 17 | 17 | x | 0 | x | x
Cc1ncc(CO)c(/C=N/Nc2ccc(C(F)(F)F)cn2)c1O | 0 | x | 81* | -3 | 0 | 2 | 15*
Cc1ccc(C)c(NC(=O)c2cc(-c3ccc(Cl)cc3)nc3ccccc23)c1 | x | x | x | -4 | x | x | x
O=S(=O)(Nc1cc(Sc2cccc3cccnc23)c(O)c2ccccc12)c1ccc(F)cc1 | 0 | x | 85* | -11 | x | 25 | 132*
O=C(CCn1c(=O)[nH]c2ccccc2c1=O)N1CCN(c2cccc(C(F)(F)F)c2)CC1 | 0 | -4 | 1 | -4 | -1 | x | x
N#Cc1c(-c2cccs2)cc(-c2cccnc2)nc1N | 0 | 13 | 102* | 0 | 0 | 130* | 28*
Cn1c(=O)n(C)c2cc(NC(=O)c3cccc([N+](=O)[O-])c3)c(Br)cc21 | 0 | 1 | 101* | 2 | -2 | 101* | 10
O=C(NC1CCCCN(Cc2cccc(C(F)(F)F)c2)C1=O)c1ccc(COc2ccccc2)cc1 (stereo unspecified) | x | x | x | -4 | x | x | x
Cc1ccc(Cn2nnc3c2-c2cc(F)ccc2S(=O)(=O)N(C(C)(C)C)C3)cc1 | x | x | x | -5 | x | x | x
SMILES | Efflux pump inh | TAG inh | AHR activator | SMARCA2 activ | Tb MetRS inh | AHR act cf | PXR act counter
O=C(Nc1nc2ccccc2s1)c1ccc(OCC2CCCO2)cc1 (stereo unspecified) | 0 | x | 112* | -5 | 0 | 69* | 8
Cc1cc(NC(=O)c2oc3ccccc3c2C)ccc1-n1cnnn1 | 0 | x | 99* | 0 | -1 | 100* | 14*
O=c1c(/C=N/O)coc2ccc3ccccc3c12 | 0 | 20 | 84* | 2 | 0 | 18 | 6
CCNC(=S)Nc1ccc(Cl)c([N+](=O)[O-])c1 | 0 | -7 | 99* | -2 | 4 | 50* | 18*
Cc1ccc(N=Cc2c(O)[nH]c3ccccc23)c([N+](=O)[O-])c1 | 0 | 14 | 7 | 7 | 0 | x | x
CCCCNc1c(-c2ccc(OC)c(Sc3ccc(OC)cc3)c2)nc2cnccn12 | 0 | -1 | 15 | 0 | 0 | x | x
COC(=O)Cc1c([C@H](C)[C@@H](OC)c2ccccc2Br)nnn1Cc1ccccc1 | x | x | x | -2 | x | x | x
COC(=O)C1CN(CCO)CCS(=O)(=O)N1Cc1cn(Cc2ccc(C)cc2)nn1 (stereo unspecified) | x | x | x | -2 | x | x | x
O=C(CCc1ccccc1)N[C@H]1[C@H](OCc2ccccc2)CCC[C@@]12C(=O)N(Cc1ccccc1)c1ccccc12 | x | x | x | -3 | x | x | x
COc1ccc2nc(NC(=O)c3ccccc3O)sc2c1 | 0 | x | 130* | 3 | -2 | 18 | 33*
Cc1sc2nc(CSc3nc4ccccc4s3)[nH]c(=O)c2c1C | 0 | x | 14 | 2 | x | x | x
O=C(CCn1nc(-c2ccccc2)ccc1=O)N1CCN(c2ccccn2)CC1 | 0 | x | 82* | 0 | 1 | 35 | 9
COc1cccc(-n2c(N)c(-c3nc4ccccc4[nH]3)sc2=S)c1 | 0 | -2 | 89* | 2 | 1 | 130* | 97*
Cc1nn2cc(-c3ccc(-c4ccccc4)cc3)nc2s1 | 0 | -9 | -1 | -2 | -1 | x | x
Cc1cc(=O)[nH]c(SCC(=O)Nc2ccc(Cl)cc2)n1 | x | x | x | -5 | x | x | x
c1ccc(-c2csc(Nc3ccccn3)n2)cc1 | 0 | 12 | 139* | -1 | -1 | 131* | 16*
CCCc1cc(C(=O)N/N=C/c2ccc(C)o2)c2ccccc2n1 | 0 | 9 | 13 | -7 | 0 | x | x
Cc1ccc2sc(NNC(=O)C3COc4ccccc4O3)nc2c1C (stereo unspecified) | 0 | -8 | 137* | -3 | 0 | 65* | 48*
O=[N+]([O-])c1cccc(C(=Nc2ccccc2Cl)NO)c1 | 0 | 0 | 85* | -1 | -2 | 73* | 50*
O=C(NC1=C(Nc2ccc(F)cc2)C(=O)c2ccccc2C1=O)c1ccc(Cl)cc1 | 0 | x | 88* | 1 | -1 | 90* | 72*
O=C(N/N=C\c1ccc(Cl)cc1)c1sccc1-n1cccc1 | 0 | -13 | 97* | 2 | -2 | 124* | 24*
COc1ccccc1C(=O)NC(=S)/C=C1/N(C)c2ccccc2C1(C)C | 0 | x | 81* | -2 | 0 | 33 | 100*
COc1cccc(/C=C2\CC3(OC(=O)C(C)(C)C)CCCN2C3)c1 (stereo unspecified) | x | x | x | -3 | x | x | x
CCOc1ccccc1OCC(=O)Nc1nc2ccccc2[nH]1 | 0 | 8 | 2 | 3 | 0 | x | x
CC(=NNC(=O)CSc1nnc(-c2ccccc2)n1-c1ccccc1)c1ccc2ccccc2c1 | x | x | x | -4 | x | x | x
Cc1ccc2nsnc2c1NC(=S)NC(=O)c1ccco1 | 1 | x | 97* | 2 | -1 | 111* | 15*

Source: PubChem BioAssay
